Test results published in ChEMBL document CHEMBL2169848, “Synthesis physicochemical profile and PAMPA study of new NO-donor edaravone co-drugs” (Bioorg Med Chem, 2012).
Calls of active or inactive are those of the source. The calls are words filed in the database; no cut-off is given here.

How the values were obtained:
[1] = Half life in 0.1 M HCl/MeOH 60/40 (v/v) mixture by RP-HPLC analysis; assay type: physicochemical
Summary of the method: (§1)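 Methanolic compound solution (0.5 mM, 2 mL) diluted to 10 mL with 0.1 M HCl/MeOH 60/40 (v/v) and kept at 37 °C. Aliquots taken at intervals and analysed by RP-HPLC (C18, acetonitrile/water gradient, 240 nm) with calibration over 1–200 µM. Half-life from n = 3.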

[2] = Half life in human serum at 250 uM by RP-HPLC analysis; assay type: ADME, cell-free
Summary of the method: (§2)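 Compound added from a 10 mM methanol stock to human serum (male AB plasma) at 37 °C, final 250 µM. Aliquots taken at intervals and deproteinized with acetonitrile containing 0.1% TFA, then centrifuged and filtered. Analysed by RP-HPLC. Half-life from n = 3.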

[3] = Lipophilicity, log P of the compound in octanol-buffer at pH 7 by HPLC analysis; assay type: physicochemical
Summary of the method: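 Retention measured by isocratic RP-HPLC on an RP-amide-C16 column at 30 °C. Mobile phase was pH 7.0 phosphate buffer/methanol, 30–70%, ionic strength 20 mM; uracil used as dead-time marker. log kw extrapolated from at least four methanol ratios, each injected at least three times. Converted to logPoct via a reference line of 63 compounds.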

[4] = Half life in 5% DMSO/0.1 M KCl by RP-HPLC analysis; assay type: physicochemical; conditions: for half-life: 5% DMSO/0.1 M KCl
Summary of the method: (§3)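 10 mM DMSO stock added to water with 0.1 M KCl to give 5% DMSO (v/v), then filtered. Room temperature. Compound followed by RP-HPLC (C18, methanol/water gradient, 240 nm), calibration 1–200 µM. Half-life from n = 3.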

[5] = Half life in Wistar rat liver homogenate at 200 uM by RP-HPLC analysis; assay type: ADME, tissue-based
Summary of the method: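 Liver from male Wistar rats (200–250 g), 20% homogenate spun at 8000g. Incubated at 37 °C in Tris-HCl/KCl 100/150 mM, pH 7.4, with 6.4 mg protein/mL, 2 mM GSH and 1 mM NADPH. Compound 200 µM final, added from a 10 mM acetonitrile stock. Aliquots deproteinized with cold acetonitrile and analysed by RP-HPLC. Half-life from n = 3.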

Mus musculus [6] = test: Induction of nitrite release in mouse assessed as nitrite AUC (0 to 24 hrs) at 10 mg/kg, po measured over 24 hrs by LC-MS/MS analysis; assay type: organism-based; design: time < 24 hr, dose 10 mg/kg, route oral; conditions: in vivo
Summary of the method: (§4)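 Mice dosed orally at 10 mg/kg in imwitor742/tween80 50/50; blood drawn at fixed times over 24 h and precipitated with 3 volumes acetonitrile. Nitrite converted to naphtotriazole with DAN (1 mM, 10 µL per 200 µL sample) at room temperature and measured by LC-MS/MS against a 0.01-10 µM NAT calibration; basal level and conversion factor from spikes; AUC0-24h.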

Liver [7] = test: Induction of nitrate production in Wistar rat liver homogenate at 200 uM after 5 hrs by griess method; assay type: functional, tissue-based
Summary of the method: (§5)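 Male Wistar rat liver homogenate (6.4 mg protein/mL; 2 mM GSH, 1 mM NADPH; Tris-HCl/KCl pH 7.4; 37 °C) with compound at 200 µM final. Deproteinized filtrate mixed with Griess reagent: nitrite after 10 min at 37 °C; nitrite+nitrate after VCl3 reduction, 45 min at 37 °C. Absorbance at 540 nm, calibration 1–100 µM. Expressed as %mol per mol compound, n = 3.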

[8] = Permeability of the compound by PAMPA-HDM method; assay type: ADME
Summary of the method: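 96-well polycarbonate filters impregnated with 5% hexadecane in hexane. Donor held compound in water with 5% DMSO and 100 mM KCl; acceptor held the same medium. Incubated at room temperature with shaking at 150 rpm for 1–6 h. Both compartments quantified by RP-HPLC. logPe and retention R calculated with correction for hydrolysis; membrane integrity checked by electrical resistance.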

Liver [9] = test: Induction of nitrite production in Wistar rat liver homogenate at 200 uM after 5 hrs by griess method; assay type: functional, tissue-based; summary of the method: as §5
Thoracic aorta [10] = test: Vasodilatory activity in Wistar rat thoracic aorta assessed as inhibition of L-phenylephrine-induced contraction in presence of 1 uM 1H-[1,2,4]oxadiazolo[4,3-a]quinoxalin-1-one; assay type: functional, tissue-based
Summary of the method: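 Same rat aorta strip protocol with 1 µM L-phenylephrine precontraction. 1 µM ODQ was added 5 min before contraction, pre-incubating for at least 30 min before the vasodilator. Isometric recording; EC50 (±SEM) in µM from at least five experiments.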

Liver [11] = test: Induction of nitrate production in Wistar rat liver homogenate at 200 uM by griess method; assay type: functional, tissue-based; conditions: TDE = time-dependent effect; summary of the method: as §5
Thoracic aorta [12] = test: Vasodilatory activity in Wistar rat denuded thoracic aorta assessed as inhibition of L-phenylephrine-induced contraction; assay type: functional, tissue-based
Summary of the method: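 Endothelium-denuded thoracic aorta strips from male Wistar rats (180–200 g) in gassed Krebs-type buffer at 37 °C, pH 7.4. Strips equilibrated 1.5 h, then contracted with 1 µM L-phenylephrine. Cumulative concentrations added at plateau and isometric tension recorded. EC50 (±SEM) in µM from at least five experiments.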

Liver [13] = test: Induction of nitrite production in Wistar rat liver homogenate at 200 uM by griess method; assay type: functional, tissue-based; conditions: TDE = time-dependent effect; summary of the method: as §5
[14] = Stability in 5% DMSO/0.1 M KCl by RP-HPLC analysis; assay type: physicochemical; summary of the method: as §3
[15] = Stability in 0.1 M HCl/MeOH 60/40 (v/v) mixture by RP-HPLC analysis; assay type: physicochemical; conditions: buffer; summary of the method: as §1
Serum = test: Stability in human serum at 250 uM by RP-HPLC analysis; assay type: ADME, cell-free; summary of the method: as §2
Mus musculus [16] = test: AUC (0 to 24 hrs) in mouse assessed isosorbide mononitrate as at 10 mg/kg, po after 24 hrs; assay type: ADME, organism-based, Plasma; design: time < 24 hr, dose 10 mg/kg, route oral; conditions: in vivo; summary of the method: as §4

SMILES	half-life [1]	half-life at 250 µM [2]	logD [3]	half-life [4]	half-life at 200 µM [5]	EC50 (Thoracic aorta [10])	inhibition (Thoracic aorta [12])	also measured
Cc1cc(OC(=O)OCCCO[N+](=O)[O-])n(-c2ccccc2)n1	1.4 h	< 0.0167 h	3.35	13 h	< 1 min	–	–	AUC (Mus musculus [6]): 964 µM·min
Cc1cc(OC(=O)c2ccc(CC(CO[N+](=O)[O-])O[N+](=O)[O-])cc2)n(-c2ccccc2)n1 (configuration not stated)	8 h	0.118 h	4.88	–	< 1 min	–	–	Activity (Liver [7]): Active; t1/2 [4]: ND(Insoluble); log Pe [8]: ND(Insoluble); Activity (Liver [9]): Active
Cc1cc(OC(=O)C(C)(C)CCC(CO[N+](=O)[O-])O[N+](=O)[O-])n(-c2ccccc2)n1 (configuration not stated)	10 h	0.27 h	4.04	16 h	3 min	> 100 µM	Dose-dependent effect	Activity (Liver [7]): Active; Activity (Liver [11]): tde; EC50 (Thoracic aorta [12]): 2.5 µM; Activity (Liver [9]): Active; Activity (Liver [13]): tde
Cc1cc(OC(=O)c2ccc(OCC(CO[N+](=O)[O-])O[N+](=O)[O-])cc2)n(-c2ccccc2)n1 (configuration not stated)	25 h	0.13 h	5.14	–	< 1 min	–	–	Activity (Liver [7]): Active; t1/2 [4]: ND(Insoluble); log Pe [8]: ND(Insoluble); Activity (Liver [9]): Active
Cc1cc(OC(=O)OCCCCC(CO[N+](=O)[O-])O[N+](=O)[O-])n(-c2ccccc2)n1 (configuration not stated)	3.1 h	< 0.0167 h	4.63	6 h	< 1 min	–	–	Activity (Liver [7]): Active; Activity (Liver [9]): Active
CC(C)(CCC(CO[N+](=O)[O-])O[N+](=O)[O-])C(=O)O (configuration not stated)	–	–	–	–	–	> 100 µM	Dose-dependent effect	EC50 (Thoracic aorta [12]): 4.2 µM
O=C(O)CCCCCO[N+](=O)[O-]	–	–	–	–	–	> 100 µM	Dose-dependent effect	–
O=[N+]([O-])OCCCCCCO	–	–	–	–	–	> 100 µM	Dose-dependent effect	EC50 (Thoracic aorta [12]): 1.5 µM
Cc1cc(OC(=O)OCCCCCCO[N+](=O)[O-])n(-c2ccccc2)n1	4 h	< 0.0167 h	4.39	25 h	< 1 min	–	–	–
Cc1cc(OC(=O)CCCC(CO[N+](=O)[O-])O[N+](=O)[O-])n(-c2ccccc2)n1 (configuration not stated)	0.7 h	< 0.0167 h	3.95	10 h	< 1 min	–	–	–
O=C(O)c1ccc(OCC(CO[N+](=O)[O-])O[N+](=O)[O-])cc1 (configuration not stated)	–	–	–	–	–	–	Dose-dependent effect	–
O=[N+]([O-])OCCCO [ABRUCOMSTAT]	–	–	–	–	–	> 100 µM	Dose-dependent effect	EC50 (Thoracic aorta [12]): 4 µM
Cc1cc(OC(=O)C(C)(C)CO[N+](=O)[O-])n(-c2ccccc2)n1	1.9 h	0.0317 h	3.55	36 h	< 1 min	–	–	–
Cc1cc(OC(=O)c2ccc(OCCCO[N+](=O)[O-])cc2)n(-c2ccccc2)n1	35 h	0.0833 h	4.74	–	< 1 min	–	–	t1/2 [4]: ND(Insoluble); log Pe [8]: ND(Insoluble)
Cc1cc(OC(=O)c2ccc(CCCO[N+](=O)[O-])cc2)n(-c2ccccc2)n1	13 h	0.0667 h	4.76	–	< 1 min	–	–	t1/2 [4]: ND(Insoluble); log Pe [8]: ND(Insoluble)
O=C(O)c1ccc(CCCO[N+](=O)[O-])cc1	–	–	–	–	–	> 100 µM	Dose-dependent effect	–
CC1=NN(c2ccccc2)C(=O)C1 [EDARAVONE]	–	–	1.44	–	–	–	–	Stability [14]: Stable; Stability [15]: Stable; Stability (Serum): Stable
Cc1cc(OC(=O)C(C)(C)CCCCO[N+](=O)[O-])n(-c2ccccc2)n1	24 h	0.222 h	4.3	22 h	2 min	> 100 µM	Dose-dependent effect	Activity (Liver [11]): tde; EC50 (Thoracic aorta [12]): 11 µM; AUC (Mus musculus [6]): 1790 µM·min; Activity (Liver [13]): tde
CC(C)(CCCCO[N+](=O)[O-])C(=O)O	–	–	–	–	–	> 100 µM	Dose-dependent effect	EC50 (Thoracic aorta [12]): 8.9 µM
Cc1cc(OC(=O)CCCCCO[N+](=O)[O-])n(-c2ccccc2)n1	1 h	< 0.0167 h	3.79	31 h	< 1 min	–	–	–
O=[N+]([O-])O[C@H]1CO[C@H]2[C@@H]1OC[C@H]2O[N+](=O)[O-] [ISOSORBIDE DINITRATE]	–	–	–	–	–	–	–	AUC (Mus musculus [16]): 2352 µM·min
O=C(O)c1ccc(OCCCO[N+](=O)[O-])cc1	–	–	–	–	–	–	Dose-dependent effect	–
CC(C)(CO[N+](=O)[O-])C(=O)O	–	–	–	–	–	> 100 µM	Dose-dependent effect	EC50 (Thoracic aorta [12]): 13 µM
O=C(O)c1ccc(CC(CO[N+](=O)[O-])O[N+](=O)[O-])cc1 (configuration not stated)	–	–	–	–	–	> 100 µM	Dose-dependent effect	–
